Data set [1] in a line: Cytotoxicity against human HuH7 cells after 48 hrs by MTT assay. It is filed as functional, cell-based. The following applies: Huh-7, 48 h. An outline of the steps: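 Exponentially growing HuH7 hepatoma cells at 7000 per well, triplicates, dosed the next day with inhibitors at 5-150 μM for 48 h; curcumin served as positive control. MTT was then added in fresh DMEM for 4-5 h at 37 °C, and formazan was dissolved in DMSO and read at 570 nm. IC50 was derived from percent viability; three independent experiments, mean ± S.D.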

Data set [2] addresses T1, Calcium/calmodulin-dependent protein kinase type IV (Homo sapiens) (UniProt Q16566).
T1 sequence (whole entry): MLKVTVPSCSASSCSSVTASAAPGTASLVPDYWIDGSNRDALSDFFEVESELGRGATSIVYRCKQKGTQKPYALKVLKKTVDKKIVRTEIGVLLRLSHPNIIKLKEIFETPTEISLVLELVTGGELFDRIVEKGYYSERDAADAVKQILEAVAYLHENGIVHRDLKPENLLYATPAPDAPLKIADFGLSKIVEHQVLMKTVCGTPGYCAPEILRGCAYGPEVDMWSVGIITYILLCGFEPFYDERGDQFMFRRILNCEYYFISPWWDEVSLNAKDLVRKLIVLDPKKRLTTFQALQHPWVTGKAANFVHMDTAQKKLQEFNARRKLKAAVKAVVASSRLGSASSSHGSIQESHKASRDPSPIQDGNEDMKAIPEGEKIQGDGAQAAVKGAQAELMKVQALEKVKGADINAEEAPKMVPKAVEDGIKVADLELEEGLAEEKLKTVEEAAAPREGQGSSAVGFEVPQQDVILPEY
In words: Binding affinity to human CAMK4 at pH 7.4 by fluorescence emission spectra analysis. An outline of the steps: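 Recombinant CAMKIV kinase domain at 4 μM in 50 mM phosphate pH 7.4 with 150 mM NaCl, 25 °C. Titrated from a 1.0 mM ligand stock up to 132 μM final. Ligands were diluted from DMSO stock and dialyzed in buffer beforehand. Excitation at 280 nm, tryptophan emission read over 300-400 nm. Ka and n taken from a modified Stern–Volmer plot; three measurements.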

Data set [3] concerns HEK293. Put plainly: Cytotoxicity against human HEK293 cells up to 25 uM after 48 hrs by MTT assay. The conditions noted are these: hek293, 48 h. It is filed as cell-based. An outline of the steps:
(§1)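 HEK293 cells at 7000 per well, triplicates, treated the next day with inhibitors at 5-150 μM for 48 h. MTT was then added to fresh DMEM for 4-5 h at 37 °C. Formazan was dissolved in DMSO and read at 570 nm. Viability given as percent of untreated control.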
Background: Tetrazolium dyes change colour on reduction, which living cells bring about.

In data set [4] the test system is HEK293. Put plainly: Cytotoxicity against human HEK293 cells after 48 hrs by MTT assay. It counts as cell-based. The conditions noted are these: HEK293, 48 h.
For data set [5], the system named is HEK293. In words: Cytotoxicity against human HEK293 cells up to 50 uM after 48 hrs by MTT assay. It counts as cell-based. The following applies: hek293, 48 h. Summed up: as §1

This passage reports IC50, Kapp and Activity results from ChEMBL document CHEMBL3751708, “Structure guided design of potential inhibitors of human calcium-calmodulin dependent protein kinase IV containing pyrimidine scaffold” (Bioorg Med Chem Lett, 2016).

Each structure is given as a SMILES string. Some results are limits rather than exact numbers.

One may read the IC50 as the concentration that gives 50% inhibition. With `Nc1cccc(Oc2cc(Oc3cccc4cccnc34)ncn2)c1`, the 50% inhibitory concentration (IC50) was 116 µM in data set [1] and 400 µM in data set [4]. Also, in data set [2], the Kapp amounted to 1.6 ×10⁵ /M. Further, the Activity entry in data set [3] is “Non-toxic”.
`COc1ccc(Nc2cc(N3CCNCC3)ncn2)cc1`: the IC50 is 46 µM in data set [1] and greater than 400 µM in data set [4]. Besides, the Kapp in data set [2] came out at 2.2 ×10⁸ /M. For the same compound, the Activity result in data set [5] is on record as “Non-toxic”.
As to `N#Cc1cccnc1N1CCN(c2cc(Oc3cccc4cccnc34)ncn2)CC1`, the IC50 is 104 µM in data set [1] and greater than 400 µM in data set [4]. The Kapp in data set [2] was found to be 4.6 ×10⁵ /M. The Activity entry in data set [3] is listed as “Non-toxic”.
Turning to `COc1cc(/C=C/C(=O)CC(=O)/C=C/c2ccc(O)c(OC)c2)ccc1O` [CURCUMIN], the values for the IC50 in data set [1] and in data set [4] were 48 µM and greater than 400 µM, respectively.
